Measurements as given in ChEMBL document CHEMBL1149055, “Spiroquinazoline, a novel substance P inhibitor with a new carbon skeleton, isolated from Aspergillus flavipes” (J Nat Prod, 1994).
pKi: −log10 of the molar value. The source made the active and inactive calls. No cut-off for these calls is given here.

Assays:
[1] = target: T1, Substance-P receptor (Homo sapiens, UniProt P25103); test: Displacement of [3H]substance P from NK1 receptor in human astrocytoma cells at 200 uM; type: cell-based
T1 sequence (P25103 whole entry): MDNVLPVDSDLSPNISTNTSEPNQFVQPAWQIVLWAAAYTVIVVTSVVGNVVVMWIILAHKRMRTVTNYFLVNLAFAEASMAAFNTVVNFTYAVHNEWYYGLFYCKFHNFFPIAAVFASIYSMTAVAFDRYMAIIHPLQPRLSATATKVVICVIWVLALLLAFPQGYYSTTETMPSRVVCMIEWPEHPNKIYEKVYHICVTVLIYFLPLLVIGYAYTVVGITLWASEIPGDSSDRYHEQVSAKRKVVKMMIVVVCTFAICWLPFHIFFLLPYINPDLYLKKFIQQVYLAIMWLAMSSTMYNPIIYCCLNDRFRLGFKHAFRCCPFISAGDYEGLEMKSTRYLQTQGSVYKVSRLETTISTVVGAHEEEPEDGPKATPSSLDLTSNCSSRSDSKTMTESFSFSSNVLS

[2] = target: T1, Substance-P receptor; test: Displacement of [3H]substance P from NK1 receptor in human astrocytoma cells; type: cell-based
How it was run: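 Whole human astrocytoma cells; inhibition of [³H]-SP binding reported as a Ki in μM.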

| Activity [1] | SMILES | pKi [2] |
| --- | --- | --- |
| inactive | O=C1N[C@@H](Cc2ccc(O)cc2)C(=O)N2CCC[C@@H]12 | – |
| inactive | O=C(N[C@H](CO)Cc1ccccc1)c1ccccc1 | – |
| inactive | O=C1N[C@@H](Cc2ccccc2)C(=O)N2CCC[C@H]12 | – |
| inactive | CC(C)[C@@H]1NC(=O)[C@H]2CCCN2C1=O | – |
| inactive | O=C1N[C@@H](Cc2ccccc2)C(=O)N2CCC[C@@H]12 | – |
| inactive | C[C@H]1N[C@H]2N(C1=O)c1ccccc1[C@@]21C[C@@H]2C(=O)N[C@](C)(O1)c1nc3ccccc3c(=O)n12 | – |
| – | C=CC(C)(C)[C@@]12C[C@H]3C(=O)Nc4ccccc4C(=O)N3[C@@H]1N(C(C)=O)c1ccccc12 [ACYL ASZONALENIN] | 3.77 |
| inactive | CC(C)[C@@H]1NC(=O)[C@@H]2CCCN2C1=O | – |
| inactive | O=C1N[C@@H](Cc2c[nH]c3ccccc23)C(=O)Nc2ccccc21 | – |
| – | C[C@@]12NC(=O)[C@@H](C[C@@]13c1ccccc1N1C(=O)CN[C@@H]13)n1c2nc2ccccc2c1=O [SPIROQUINAZOLINE] | 4.02 |
| inactive | CC(C)C[C@@H]1NC(=O)[C@@H]2CCCN2C1=O | – |
| inactive | O=C1N[C@@H](Cc2ccc(O)cc2)C(=O)N2CCC[C@H]12 | – |
